# Test results published in ChEMBL document CHEMBL3352129, “Synthesis and biological activity of cyclolinopeptide A analogues modified with γ(3)-bis(homophenylalanine)” (Eur J Med Chem, 2014).
# Active and inactive are the calls of the source. No cut-off for these calls is given here. Numbered stars: 1 amine (or outer) side, 2 acyl side, 3 side chain; on linkers, the order of the positions; unused ones are H or OH. Square brackets hold non-standard residues; d marks the D form. Peptide text beside a SMILES is read from it. GABA(3S-Bn) = O=C(C[C@@H](CN[*:1])Cc1ccccc1)[*:2]; GABA(3R-Bn) = O=C(C[C@H](CN[*:1])Cc1ccccc1)[*:2]
# Tests used:
# PBMC [1] = assay: Cytotoxicity against human PBMC cells at 1 to 100 ug/ml after 24 hrs by MTT assay; assay type: cell-based
# In short: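 Human PBMC from a single donor were plated at 3×10^5/well in RPMI-1640 with 10% FCS. Compounds at 1, 10 or 100 μg/mL were added for 24 h. Viability was read by MTT and expressed as percent viable cells versus matching DMSO controls.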
# PBMC [2] = assay: Antiproliferative activity against human PBMC assessed as inhibition of PHA-induced proliferation at 1 to 100 ug/ml; assay type: functional, cell-based
# In short: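 Human PBMC from a single donor were isolated on a ficoll gradient and plated at 2×10^5 cells/well in RPMI-1640 with 10% FCS. Stimulation was PHA 5 μg/mL. Compounds were tested at 1, 10 and 100 μg/mL, with DMSO dilutions as control. After 4 days, proliferation was read by MTT. Result is mean OD of quadruplicate wells ± SE.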
# Blood [3] = assay: Inhibition of LPS-induced TNFalpha secretion in human whole blood cells at 25 ug/ml by immune assay; assay type: functional
# In short: (§1)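 Venous blood from a single donor was diluted 10× in RPMI-1640 and stimulated with E. coli LPS 1 μg/mL, serotype 0:111:B4. Compounds were added at 5 or 25 μg/mL, with DMSO dilutions as controls. After overnight culture, supernatants were frozen at −20 °C. TNF-α was then measured by ELISA.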
# [4] = Retention time of the compound; assay type: physicochemical
# Blood [5] = assay: Stimulation of LPS-induced TNFalpha secretion in human whole blood cells at 5 ug/ml by immuno assay; assay type: functional, cell-based; in short: as §1
# Blood [6] = assay: Stimulation of LPS-induced TNFalpha secretion in human whole blood cells at 25 ug/ml by immuno assay; assay type: functional, cell-based; in short: as §1
# Blood [7] = assay: Inhibition of LPS-induced TNFalpha secretion in human whole blood cells at 5 ug/ml by immune assay; assay type: functional; in short: as §1
# Mus musculus [8] = assay: Immunosuppressive effect in ovalbumin-induced mouse delayed type hypersensitivity model assessed as inhibition of DTH reaction at 100 ug, ip treated 2 hrs before ovalbumin sensitization; assay type: functional
# In short: (§2)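 CBA mice were sensitized s.c. at tail base with 5 μg OVA in complete Freund's adjuvant. After 4 days they were challenged with 50 μg OVA in incomplete adjuvant in hind foot pads. Swelling was measured by caliper 24 h later. Unsensitized challenged mice gave background. Compounds in DMSO/saline were given i.p. 2 h before sensitization or 2 h before elicitation, with solvent controls. Result: 5 mice/group, DTH units (10^-2 cm) ± SE.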
# Mus musculus [9] = assay: Immunosuppressive effect in ovalbumin-induced mouse delayed type hypersensitivity model assessed as inhibition of DTH reaction at 100 ug, ip treated 2 hrs before elicitation of DTH reaction with secoond dose of antigen; assay type: functional, organism-based; in short: as §2
SMILES,Retention_time [4] [min],Activity (PBMC [1]),inhibition (PBMC [2]),inhibition (Blood [3]),Activity (Blood [5]),Activity (Blood [6]),inhibition (Blood [7]),inhibition (Mus musculus [8]),inhibition (INH) (Mus musculus [8]) [%],inhibition (Mus musculus [9]),inhibition at 5 µg/mL (Blood [7]) [%],inhibition at 25 µg/mL (Blood [3]) [%]
CC[C@H](C)[C@H](N)C(=O)N[C@H](C(=O)N[C@@H](CC(C)C)C(=O)N[C@H](C(=O)N1CCC[C@H]1C(=O)N1CCC[C@H]1C(=O)NC[C@@H](CC(=O)NC[C@@H](CC(=O)N[C@@H](CC(C)C)C(=O)O)Cc1ccccc1)Cc1ccccc1)C(C)C)[C@@H](C)CC (H-IILVPP[GABA(3R-Bn)][GABA(3R-Bn)]L-OH),14.073,Non-toxic,inactive,Active,–,–,Active,Active,50,Active,–,–
CC[C@H](C)[C@@H]1NC(=O)[C@H](CC(C)C)NC(=O)[C@H](Cc2ccccc2)NC(=O)C[C@@H](Cc2ccccc2)CNC(=O)[C@@H]2CCCN2C(=O)[C@@H]2CCCN2C(=O)[C@H](C(C)C)NC(=O)[C@H](CC(C)C)NC(=O)[C@H]([C@@H](C)CC)NC1=O (cyclo(FLIILVPP[GABA(3R-Bn)])),10.033,Dose-dependent effect,Active,–,–,–,–,–,–,–,–,–
CC[C@H](C)[C@@H]1NC(=O)[C@H](CC(C)C)NC(=O)[C@H](Cc2ccccc2)NC(=O)C[C@H](Cc2ccccc2)CNC(=O)[C@@H]2CCCN2C(=O)[C@@H]2CCCN2C(=O)[C@H](C(C)C)NC(=O)[C@H](CC(C)C)NC(=O)[C@H]([C@@H](C)CC)NC1=O (cyclo(FLIILVPP[GABA(3S-Bn)])),9.89,Dose-dependent effect,Active,–,–,–,–,–,–,–,–,–
CC[C@H](C)[C@@H]1NC(=O)[C@H](CC(C)C)NC(=O)C[C@@H](Cc2ccccc2)CNC(=O)[C@H](Cc2ccccc2)NC(=O)[C@@H]2CCCN2C(=O)[C@@H]2CCCN2C(=O)[C@H](C(C)C)NC(=O)[C@H](CC(C)C)NC(=O)[C@H]([C@@H](C)CC)NC1=O (cyclo(F[GABA(3R-Bn)]LIILVPP)),11.87,Dose-dependent effect,Active,–,–,–,–,–,–,–,–,–
CC[C@H](C)[C@@H]1NC(=O)[C@H](CC(C)C)NC(=O)C[C@H](Cc2ccccc2)CNC(=O)[C@H](Cc2ccccc2)NC(=O)[C@@H]2CCCN2C(=O)[C@@H]2CCCN2C(=O)[C@H](C(C)C)NC(=O)[C@H](CC(C)C)NC(=O)[C@H]([C@@H](C)CC)NC1=O (cyclo(F[GABA(3S-Bn)]LIILVPP)),11.63,Non-toxic,Active,–,–,–,–,Active,–,Active,55,42
CC[C@H](C)[C@@H]1NC(=O)[C@H](CC(C)C)NC(=O)C[C@@H](Cc2ccccc2)CNC(=O)C[C@@H](Cc2ccccc2)CNC(=O)[C@@H]2CCCN2C(=O)[C@@H]2CCCN2C(=O)[C@H](C(C)C)NC(=O)[C@H](CC(C)C)NC(=O)[C@H]([C@@H](C)CC)NC1=O (cyclo(IILVPP[GABA(3R-Bn)][GABA(3R-Bn)]L)),9.242,Dose-dependent effect,Active,–,–,–,–,–,–,–,–,–
CC[C@H](C)[C@@H]1NC(=O)[C@H](CC(C)C)NC(=O)C[C@H](Cc2ccccc2)CNC(=O)C[C@@H](Cc2ccccc2)CNC(=O)[C@@H]2CCCN2C(=O)[C@@H]2CCCN2C(=O)[C@H](C(C)C)NC(=O)[C@H](CC(C)C)NC(=O)[C@H]([C@@H](C)CC)NC1=O (cyclo(IILVPP[GABA(3R-Bn)][GABA(3S-Bn)]L)),9.605,Dose-dependent effect,Active,–,–,–,–,–,–,–,–,–
CC[C@H](C)[C@@H]1NC(=O)[C@H](CC(C)C)NC(=O)C[C@@H](Cc2ccccc2)CNC(=O)C[C@H](Cc2ccccc2)CNC(=O)[C@@H]2CCCN2C(=O)[C@@H]2CCCN2C(=O)[C@H](C(C)C)NC(=O)[C@H](CC(C)C)NC(=O)[C@H]([C@@H](C)CC)NC1=O (cyclo(IILVPP[GABA(3S-Bn)][GABA(3R-Bn)]L)),10.543,Dose-dependent effect,Active,–,–,–,–,–,–,–,–,–
CC[C@H](C)[C@@H]1NC(=O)[C@H](CC(C)C)NC(=O)C[C@H](Cc2ccccc2)CNC(=O)C[C@H](Cc2ccccc2)CNC(=O)[C@@H]2CCCN2C(=O)[C@@H]2CCCN2C(=O)[C@H](C(C)C)NC(=O)[C@H](CC(C)C)NC(=O)[C@H]([C@@H](C)CC)NC1=O (cyclo(IILVPP[GABA(3S-Bn)][GABA(3S-Bn)]L)),10.11,Dose-dependent effect,Active,–,–,–,–,–,–,–,–,–

# Continued, in another order:
Retention_time [4] [min],SMILES,Activity (PBMC [1]),inhibition (PBMC [2]),inhibition (Blood [3]),Activity (Blood [5]),Activity (Blood [6]),inhibition (Blood [7]),inhibition (Mus musculus [8]),inhibition (INH) (Mus musculus [8]) [%],inhibition (Mus musculus [9]),inhibition at 5 µg/mL (Blood [7]) [%],inhibition at 25 µg/mL (Blood [3]) [%]
14.168,CC[C@H](C)[C@H](N)C(=O)N[C@H](C(=O)N[C@@H](CC(C)C)C(=O)N[C@H](C(=O)N1CCC[C@H]1C(=O)N1CCC[C@H]1C(=O)N[C@@H](Cc1ccccc1)C(=O)NC[C@@H](CC(=O)N[C@@H](CC(C)C)C(=O)O)Cc1ccccc1)C(C)C)[C@@H](C)CC (H-IILVPPF[GABA(3R-Bn)]L-OH),Non-toxic,inactive,Active,–,–,–,–,–,–,–,–
13.177,CC[C@H](C)[C@H](N)C(=O)N[C@H](C(=O)N[C@@H](CC(C)C)C(=O)N[C@H](C(=O)N1CCC[C@H]1C(=O)N1CCC[C@H]1C(=O)N[C@@H](Cc1ccccc1)C(=O)NC[C@H](CC(=O)N[C@@H](CC(C)C)C(=O)O)Cc1ccccc1)C(C)C)[C@@H](C)CC (H-IILVPPF[GABA(3S-Bn)]L-OH),Non-toxic,inactive,–,Active,Active,–,–,–,–,–,–
13.383,CC[C@H](C)[C@H](N)C(=O)N[C@H](C(=O)N[C@@H](CC(C)C)C(=O)N[C@H](C(=O)N1CCC[C@H]1C(=O)N1CCC[C@H]1C(=O)NC[C@@H](CC(=O)N[C@@H](Cc1ccccc1)C(=O)N[C@@H](CC(C)C)C(=O)O)Cc1ccccc1)C(C)C)[C@@H](C)CC (H-IILVPP[GABA(3R-Bn)]FL-OH),Non-toxic,inactive,Active,–,–,Active,–,–,–,–,–
13.085,CC[C@H](C)[C@H](N)C(=O)N[C@H](C(=O)N[C@@H](CC(C)C)C(=O)N[C@H](C(=O)N1CCC[C@H]1C(=O)N1CCC[C@H]1C(=O)NC[C@@H](CC(=O)NC[C@H](CC(=O)N[C@@H](CC(C)C)C(=O)O)Cc1ccccc1)Cc1ccccc1)C(C)C)[C@@H](C)CC (H-IILVPP[GABA(3R-Bn)][GABA(3S-Bn)]L-OH),Non-toxic,inactive,–,Active,Active,–,–,–,–,–,–
12.69,CC[C@H](C)[C@H](N)C(=O)N[C@H](C(=O)N[C@@H](CC(C)C)C(=O)N[C@H](C(=O)N1CCC[C@H]1C(=O)N1CCC[C@H]1C(=O)NC[C@H](CC(=O)N[C@@H](Cc1ccccc1)C(=O)N[C@@H](CC(C)C)C(=O)O)Cc1ccccc1)C(C)C)[C@@H](C)CC (H-IILVPP[GABA(3S-Bn)]FL-OH),Non-toxic,inactive,–,Active,Active,–,–,–,–,–,–
13.938,CC[C@H](C)[C@H](N)C(=O)N[C@H](C(=O)N[C@@H](CC(C)C)C(=O)N[C@H](C(=O)N1CCC[C@H]1C(=O)N1CCC[C@H]1C(=O)NC[C@H](CC(=O)NC[C@@H](CC(=O)N[C@@H](CC(C)C)C(=O)O)Cc1ccccc1)Cc1ccccc1)C(C)C)[C@@H](C)CC (H-IILVPP[GABA(3S-Bn)][GABA(3R-Bn)]L-OH),Non-toxic,inactive,–,–,–,–,–,–,–,–,–
13.233,CC[C@H](C)[C@H](N)C(=O)N[C@H](C(=O)N[C@@H](CC(C)C)C(=O)N[C@H](C(=O)N1CCC[C@H]1C(=O)N1CCC[C@H]1C(=O)NC[C@H](CC(=O)NC[C@H](CC(=O)N[C@@H](CC(C)C)C(=O)O)Cc1ccccc1)Cc1ccccc1)C(C)C)[C@@H](C)CC (H-IILVPP[GABA(3S-Bn)][GABA(3S-Bn)]L-OH),Non-toxic,inactive,–,Active,Active,–,–,–,–,–,–
